Series [1] in a line: Drug metabolism in human hepatocytes assessed as total turnover after 2 hrs by LC-MS/MS-radiometric analysis. In kind it is ADME, cell-based, Hepatocyte. The conditions noted are these: read-out: Drug metabolism. In a few lines: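 14C-labeled compound incubated with human hepatocytes. Parent and radiolabeled metabolites were analyzed by tandem LC–MS/MS with radiometric detection and expressed as % of administered dose.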

Series [2] has as its system Liver microsome. The series can be described thus: Oxidative metabolism in human liver microsomes assessed as protein covalent binding measured per mg protein at 10 uM after 1 hr in presence of NADPH.
In series [3] the test system is Liver microsome. Nature of the series: Oxidative metabolism in human liver microsomes assessed as protein covalent binding measured per mg protein at 10 uM after 1 hr in presence of NADPH.
A short description of series [4]: Oral bioavailability in dog at 2 mg/kg. Format: ADME, organism-based, Canis lupus familiaris. The conditions noted are these: in vivo. Put shortly: (§1)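 Oral dose 2.0 mg/kg. Rat and dog received a solution in 15% HPβCD in Ora-Plus. Cynomolgus monkey received a suspension in 1% Tween 80 and 1% methylcellulose (4000 cps) in deionized water. Values are averages of three animals; iv reference dose was 0.5 mg/kg.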

A short description of series [5]: Cmax in cynomolgus monkey at 2 mg/kg, po. In kind it is ADME, organism-based, Macaca fascicularis. On the set-up: dose 2 mg/kg, route oral. The conditions noted are these: in vivo. Put shortly:
as §1

A short description of series [6]: Cmax in dog at 2 mg/kg, po. Format: ADME, organism-based, Canis lupus familiaris. Set-up: dose 2 mg/kg, route oral. The following applies: in vivo. In a few lines:
as §1

Another series relates to Cynomolgus monkey. The conditions noted are these: Macaca fascicularis; at 10 mg/kg.
Series [7] is described as follows: Clearance in rat at 0.5 mg/kg, iv. In kind it is ADME, organism-based. The following applies: in vivo. On the set-up: dose 0.5 mg/kg, route intravenous. In a few lines:
(§2)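 Intravenous dose 0.5 mg/kg, formulated in 10% N,N-dimethylacetamide, 10% ethanol, 40% propylene glycol and 40% water. Values are averages of three animals per species.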

Series [8] in a line: Half life in cynomolgus monkey at 0.5 mg/kg, iv. Format: ADME, organism-based, Macaca fascicularis. Set-up: dose 0.5 mg/kg, route intravenous. The conditions noted are these: in vivo. In a few lines:
as §2

The nature of series [9]: Half life in dog at 0.5 mg/kg, iv. On the set-up: dose 0.5 mg/kg, route intravenous. The conditions noted are these: in vivo. In kind it is ADME, organism-based, Canis lupus familiaris. Put shortly: as §2
Series [10] is described as follows: Clearance in dog at 0.5 mg/kg, iv. Format: ADME, organism-based, Canis lupus familiaris. Set-up: dose 0.5 mg/kg, route intravenous. The conditions noted are these: in vivo. Put shortly:
as §2

Series [11] is described as follows: Volume of distribution at steady state in rat at 0.5 mg/kg, iv. In kind it is ADME, organism-based. Set-up: dose 0.5 mg/kg, route intravenous. The conditions noted are these: in vivo, read-out: Vdss. Put shortly:
as §2

Series [12] in a line: Half life in rat at 0.5 mg/kg, iv. Set-up: dose 0.5 mg/kg, route intravenous. Format: ADME, organism-based. The conditions noted are these: in vivo. In a few lines: as §2
The nature of series [13]: Cmax in rat at 2 mg/kg, po. Set-up: dose 2 mg/kg, route oral. In kind it is ADME, organism-based. The following applies: in vivo. Put shortly:
as §1

A short description of series [14]: Oral bioavailability in cynomolgus monkey at 2 mg/kg. The following applies: in vivo. In kind it is ADME, organism-based, Macaca fascicularis. Put shortly: as §1
Series [15] in a line: Oral bioavailability in rat at 2 mg/kg. In kind it is ADME, organism-based. The conditions noted are these: in vivo. Put shortly: as §1
Series [16] is described as follows: Clearance in cynomolgus monkey at 0.5 mg/kg, iv. In kind it is ADME, organism-based, Macaca fascicularis. On the set-up: dose 0.5 mg/kg, route intravenous. The conditions noted are these: in vivo. Put shortly:
as §2

Series [17] is described as follows: Volume of distribution at steady state in dog at 0.5 mg/kg, iv. Format: ADME, organism-based, Canis lupus familiaris. Set-up: dose 0.5 mg/kg, route intravenous. The conditions noted are these: in vivo, read-out: Vdss. In a few lines: as §2
Series [18] in a line: Volume of distribution at steady state in cynomolgus monkey at 0.5 mg/kg, iv. In kind it is ADME, organism-based, Macaca fascicularis. Set-up: dose 0.5 mg/kg, route intravenous. The following applies: in vivo, read-out: Vdss. In a few lines: as §2

As to `C[C@](O)(c1ccc(S(=O)(=O)c2ccc([14C]#N)cc2Cl)cc1)C(F)(F)F`, in series [1], the metabolised at 2 h came to 9.8%. Besides, the PB in the series with Liver microsome [2] and with Liver microsome [3] was 370 pmol throughout.
For the compound `C[C@](O)(c1ccc(C(=O)N(C2CC2)[C@H]2CC[C@](CO[14C](N)=O)(c3ccc(F)cc3)CC2)cc1)C(F)(F)F`, the PB in the series with Liver microsome [2] and in the series with Liver microsome [3] was 15 pmol each time.
For the compound `C[C@@H]1CN(CC2(C(N)=O)CC2)[14CH2][14CH2]N1S(=O)(=O)c1ccc([C@](C)(O)C(F)(F)F)cc1`, the PB in the series with Liver microsome [2] and in the series on Liver microsome [3] was 70 pmol in each case.
In the case of `C[C@](O)(c1ccc(C(=O)N(C2CC2)[C@H]2CC[C@](COC(N)=O)(c3ccc(F)cc3)CC2)cc1)C(F)(F)F` (mixture of isomers), the bioavailability in series [4] came out at 88%; in [14] it was 38%; in [15], 72%. For the same compound, the Cmax in series [5] worked out at 211 ng/mL; in [6], 1840 ng/mL; in [13] it was 1130 ng/mL. Moreover, in the series with Cynomolgus monkey, the inhibition result was “Dose-dependent effect”. In addition, the figures for the clearance in series [7], in [10] and in series [16] were 0.683 mL/min/kg, 0.2 mL/min/kg and 0.483 mL/min/kg, respectively. The half-life in [8] is 27 h; in series [9], 78 h; in series [12], 43 h. Moreover, the Vd in series [11] is 2.3 L/kg; in series [17], 1.2 L/kg; in series [18], 1 L/kg.
On to `c1ccc2ccccc2c1`, for which, in the series with Liver microsome [2], the PB was found to be 420 pmol.

The values are drawn from ChEMBL document CHEMBL3352714, “Synthesis, in Vitro Covalent Binding Evaluation, and Metabolism of (14)C-Labeled Inhibitors of 11β-HSD1” (ACS Med Chem Lett, 2014).
